Test results: article PMC9847367 (European Journal of Medicinal Chemistry, 2023)
Counter-ions that a name gives are not always drawn.

Legend:
SARS-CoV-2 3CL^pro = SARS-CoV-2 3CL^pro (Severe acute respiratory syndrome coronavirus 2, UniProt P0DTD1); assay type: biochemical
chymotrypsin = chymotrypsin (Bos taurus, UniProt P00766); assay: Enzymatic selectivity assay against chymotrypsin; assay type: biochemical
Procedure, shortened: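 Bovine chymotrypsin (5 nM final) was preincubated for 10 min with serial dilutions of test compound in phosphate-buffered saline, pH 7.4. The reaction was started with N-succinyl-AAPF-AMC (10 μM final). Fluorescence (ex 380 nm/em 460 nm) was read every 1 min for 10 min. Reaction rates relative to DMSO controls gave the inhibition profiles.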

| Structure (SMILES) | inhibitory activity with the addition of 4 mM DTT (SARS-CoV-2 3CL^pro) | IC50 (chymotrypsin) [µM] |
| --- | --- | --- |
| C/N=c1\nc(-c2ccc(F)cc2)n(-c2ccccc2)s1 [6g, 3-(4-fluorophenyl)-N-methyl-2-phenyl-1,2,4-thiadiazol-5(2H)-imine hydrobromide salt] | lost their inhibitory activity | > 100 |
| C/N=c1\nc(-c2ccccc2)n(-c2ccccc2)s1 [6a, N-methyl-2,3-diphenyl-1,2,4-thiadiazol-5(2H)-imine hydrobromide salt] | lost their inhibitory activity | > 100 |
